Assay results reported in ChEMBL document CHEMBL4402567, “Structure-Activity Relationship Studies on Diversified Salicylamide Derivatives as Potent Inhibitors of Human Adenovirus Infection” (J Med Chem, 2020).
The source made the active and inactive calls. The calls are words filed in the database; no cut-off is given here.

Legend:
[1] = Cytotoxicity against human A549 cells assessed as reduction in cell viability after 48 hrs by alamar blue assay; assay type: cell-based
[2] = test system: Human adenovirus 5; test: Antiviral activity against Human adenovirus 5 infected in human A549 cells assessed as fold reduction in virus yield at 5 uM after 48 hrs endpoint dilution method relative to control; assay type: functional
[3] = test system: Human adenovirus 5; test: Antiviral activity against Human adenovirus 5 infected in 293beta5 cells assessed as inhibition of viral infection at 5 uM preincubated for 60 mins followed by viral infection by GFP reporter gene assay relative to control; assay type: functional; conditions: Human mastadenovirus C
[4] = test system: Human adenovirus 5; test: Antiviral activity against Human adenovirus 5 infected in 293beta5 cells assessed as inhibition of viral infection at 5 uM measured after 2 hrs post infection by gene assay relative to control; assay type: functional; conditions: Human mastadenovirus C, 293beta5, 2 h
[5] = test system: Human adenovirus 5; test: Antiviral activity against Human adenovirus 5 infected in human A549 cells assessed as inhibition of viral entry after 48 hrs by GFP reporter gene based assay; assay type: functional, organism-based; conditions: Human mastadenovirus C, A549, 48 h
How it was run: (§1)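 Entry assay in A549 epithelial cells infected with HAdV5-GFP at high MOI, with compound present throughout and 48 h incubation. GFP expression is the read-out.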

[6] = test system: Human adenovirus 5; test: Antiviral activity against Human adenovirus 5 infected in human A549 cells assessed as inhibition of viral DNA replication at 5 uM after 24 hrs by RT-qPCR analysis relative to control; assay type: functional; conditions: Human mastadenovirus C, A549, 24 h
[7] = test system: Human adenovirus 5; test: Antiviral activity against Human adenovirus 5 infected in human A549 cells assessed as inhibition of viral DNA replication by measuring number of viral DNA copies at 5 uM after 24 hrs by RT-qPCR analysis (reference value: 100 +/- 1.55%); assay type: functional; set-up: scale not given: the % may be the effect or the level left
[8] = Selectivity index, ratio of CC50 for cytotoxicity against human A549 cells to IC50 for antiviral activity against Human adenovirus 5 infected in 293beta5 cells assessed as inhibition of plaque formation after 7 days; assay type: toxicity, cell-based; conditions: read-out: Ratio CC50/IC50
[9] = test system: Human adenovirus 5; test: Antiviral activity against Human adenovirus 5 infected in human A549 cells asssessed as inhibition of viral entry by measuring nuclear-associated viral genome level at 5 uM after 45 mins by RT-PCR analysis (reference value: 100.24 +/- 2.77%); assay type: functional; set-up: scale not given: the % may be the effect or the level left
How it was run: (§2)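 Nuclear HAdV genome levels in treated cells were quantified at 45 min post-infection and compared with DMSO-treated cells. […] Bars are means ± SD of triplicate samples.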

[10] = test system: Human adenovirus 5; test: Antiviral activity against Human adenovirus 5 infected in 293beta5 cells assessed as inhibition of plaque formation incubated for 7 days by GFP reporter gene assay; assay type: functional, organism-based; conditions: Human mastadenovirus C, 293beta5, 168 h
How it was run: (§3)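 HAdV5-GFP plaque assay in 293β5 cells at low MOI. Inhibition is expressed as percent of the infected control, with single-dose screening at 10 μM. Compounds giving >90% inhibition went on to IC50 determination. Values are means ± SD of triplicate samples from three independent experiments.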

[11] = test system: Human adenovirus 5; test: Antiviral activity against Human adenovirus 5 infected in 293beta5 cells assessed as inhibition of plaque formation at 10 uM incubated for 7 days by GFP reporter gene assay relative to control; assay type: functional; conditions: Human mastadenovirus C, 293beta5, 168 h; how it was run: as §3
[12] = test system: Human adenovirus 5; test: Antiviral activity against Human adenovirus 5 infected in human A549 cells asssessed as inhibition of viral entry by measuring nuclear-associated viral genome level at 50 uM after 45 mins by RT-PCR analysis (reference value: 100.24 +/- 2.77%); assay type: functional; set-up: scale not given: the % may be the effect or the level left; how it was run: as §2
[13] = test system: Human adenovirus 5; test: Antiviral activity against Human adenovirus 5 infected in human A549 cells assessed as inhibition of viral DNA replication by measuring number of viral DNA copies at 50 uM after 24 hrs by RT-qPCR analysis (reference value: 100 +/- 1.55%); assay type: functional; set-up: scale not given: the % may be the effect or the level left
[14] = test system: Human adenovirus 5; test: Antiviral activity against Human adenovirus 5 infected in human A549 cells assessed as fold reduction in virus yield at 50 uM after 48 hrs endpoint dilution method relative to control; assay type: functional
[15] = test system: Human adenovirus 5; test: Antiviral activity against Human adenovirus 5 infected in 293beta5 cells assessed as inhibition of viral replication at 10 uM measured immediately post infection by GFP reporter gene assay relative to control; assay type: functional; conditions: Human mastadenovirus C
[16] = test system: Human adenovirus 5; test: Antiviral activity against Human adenovirus 5 infected in human A549 cells assessed as inhibition of viral DNA replication by measuring number of viral DNA copies at 2 uM after 24 hrs by RT-qPCR analysis (reference value: 100 +/- 1.55%); assay type: functional; set-up: scale not given: the % may be the effect or the level left
[17] = test system: Human adenovirus 5; test: Antiviral activity against Human adenovirus 5 infected in 293beta5 cells assessed as inhibition of viral infection at 5 uM measured after 20 to 40 mins post infection by GFP reporter gene assay relative to control; assay type: functional; set-up: scale not given: the % may be the effect or the level left
[18] = test system: Human adenovirus 5; test: Antiviral activity against Human adenovirus 5 infected in human A549 cells asssessed as inhibition of viral entry by measuring nuclear-associated viral genome level at 2 uM after 45 mins by RT-PCR analysis (reference value: 100.24 +/- 2.77%); assay type: functional; set-up: scale not given: the % may be the effect or the level left; how it was run: as §2
[19] = test system: Human adenovirus 5; test: Antiviral activity against Human adenovirus 5 infected in human A549 cells assessed as fold reduction in virus yield at 2 uM after 48 hrs endpoint dilution method relative to control; assay type: functional
[20] = test system: Human adenovirus 5; test: Antiviral activity against Human adenovirus 5 infected in human A549 cells assessed as inhibition of viral entry at 50 uM after 48 hrs by GFP reporter gene based assay relative to control; assay type: functional; conditions: Human mastadenovirus C, A549, 48 h; how it was run: as §1
[21] = test system: Human adenovirus 5; test: Antiviral activity against Human adenovirus 5 infected in human A549 cells assessed as fold reduction in virus yield at 20 uM after 48 hrs endpoint dilution method relative to control; assay type: functional
[22] = test system: Human adenovirus 5; test: Antiviral activity against Human adenovirus 5 infected in 293beta5 cells assessed as reduction in inhibition of viral replication at 10 uM preincubated for 60 mins followed by viral infection by GFP reporter gene assay; assay type: functional, organism-based
[23] = test system: Human adenovirus 5; test: Antiviral activity against Human adenovirus 5 infected in 293beta5 cells assessed as inhibition of viral replication at 10 uM after 20 mins post infection by GFP reporter gene assay relative to control; assay type: functional; conditions: Human mastadenovirus C, 293beta5, 20 min
[24] = test system: Human adenovirus 5; test: Antiviral activity against Human adenovirus 5 infected in human A549 cells assessed as inhibition of viral DNA replication by measuring number of viral DNA copies at 20 uM after 24 hrs by RT-qPCR analysis (reference value: 100 +/- 1.55%); assay type: functional; set-up: scale not given: the % may be the effect or the level left
[25] = test system: Human adenovirus 5; test: Antiviral activity against Human adenovirus 5 infected in human A549 cells asssessed as inhibition of viral entry by measuring nuclear-associated viral genome level at 20 uM after 45 mins by RT-PCR analysis (reference value: 100.24 +/- 2.77%); assay type: functional; set-up: scale not given: the % may be the effect or the level left; how it was run: as §2
[26] = test system: Human adenovirus 5; test: Antiviral activity against Human adenovirus 5 infected in human A549 cells asssessed as inhibition of viral entry by measuring nuclear-associated viral genome level at 10 uM after 45 mins by RT-PCR analysis (reference value: 100.24 +/- 2.77%); assay type: functional; set-up: scale not given: the % may be the effect or the level left; how it was run: as §2
[27] = test system: Human adenovirus 5; test: Antiviral activity against Human adenovirus 5 infected in human A549 cells assessed as inhibition of viral DNA replication by measuring number of viral DNA copies at 10 uM after 24 hrs by RT-qPCR analysis (reference value: 100 +/- 1.55%); assay type: functional; set-up: scale not given: the % may be the effect or the level left
[28] = test system: Human adenovirus 5; test: Antiviral activity against Human adenovirus 5 infected in human A549 cells assessed as fold reduction in virus yield at 10 uM after 48 hrs endpoint dilution method relative to control; assay type: functional
[29] = test system: Human adenovirus 5; test: Antiviral activity against Human adenovirus 5 infected in 293beta5 cells assessed as inhibition of viral infection at 10 uM measured after 5 to 10 mins post infection by GFP reporter gene assay relative to control; assay type: functional; set-up: scale not given: the % may be the effect or the level left
[30] = test system: Human adenovirus 5; test: Antiviral activity against Human adenovirus 5 infected in 293beta5 cells assessed as inhibition of viral infection at 10 uM preincubated for 60 mins followed by viral infection by GFP reporter gene assay relative to control; assay type: functional; conditions: Human mastadenovirus C
[31] = test system: Human adenovirus 5; test: Antiviral activity against Human adenovirus 5 infected in 293beta5 cells assessed as inhibition of viral infection at 10 uM measured after 2 hrs post infection by GFP reporter gene assay relative to control; assay type: functional; conditions: Human mastadenovirus C, 293beta5, 2 h

## CC[C@@H](C)[C@H](NC(=O)c1cc(Cl)ccc1O)C(=O)Nc1ccc([N+](=O)[O-])cc1Cl
[1]
  CC50 at 48 h: 20.2 µM
[2]
  fold change (FC): 10
[3]
  inhibition at 5 µM: > 50%
[4]
  inhibition at 5 µM: > 50%
[5]
  IC50: 2.5 µM
[6]
  inhibition at 5 µM: > 90%
[7]
  Activity: 2.33%
[8]
  selectivity ratio at 168 h: 128
[9]
  Activity: 0.54%
[10]
  IC50: 0.16 µM

## CC(C)[C@H](NC(=O)c1cc(Cl)ccc1O)C(=O)Nc1ccc([N+](=O)[O-])cc1Cl
[11]
  inhibition at 10 µM: 100%
[1]
  CC50 at 48 h: 200 µM
[5]
  IC50: 11.2 µM
[12]
  Activity: 91.82%
[13]
  Activity: 60.09%
[14]
  fold change (FC): 213
[8]
  selectivity ratio at 168 h: 444
[10]
  IC50: 0.45 µM
[15]
  inhibition at 10 µM: < 50%

## O=C(Nc1ccc([N+](=O)[O-])cc1F)c1cc(Cl)ccc1O
[1]
  CC50 at 48 h: 10.9 µM
[5]
  IC50: 1.57 µM
[16]
  Activity: 75.85%
[17]
  Activity: 34%
[8]
  selectivity ratio at 168 h: 218
[18]
  Activity: 57.6%
[10]
  IC50: 0.05 µM
[19]
  fold change (FC): 1.8

## O=C(Nc1cc(F)cc(C(F)(F)F)c1)c1ccc(Cl)cc1O
[1]
  CC50 at 48 h: 20.6 µM
[2]
  fold change (FC): 385
[3]
  inhibition at 5 µM: > 50%
[4]
  inhibition at 5 µM: > 50%
[5]
  IC50: 0.26 µM
[20]
  inhibition at 50 µM: 100%
[7]
  Activity: 68.17%
[8]
  selectivity ratio at 168 h: 187
[9]
  Activity: 54.74%
[10]
  IC50: 0.11 µM

## O=C(N[C@H](Cc1ccccc1)C(=O)Nc1ccc([N+](=O)[O-])cc1Cl)c1cc(Cl)ccc1O
[21]
  fold change (FC): 528
[11]
  inhibition at 10 µM: 100%
[1]
  CC50 at 48 h: 77.9 µM
[5]
  IC50: 9.7 µM
[22]
  Activity: Active
[23]
  inhibition at 10 µM: 50%
[8]
  selectivity ratio at 168 h: 260
[24]
  Activity: 25.78%
[10]
  IC50: 0.3 µM
[25]
  Activity: 32.21%

## O=C(Nc1ccc(C(F)(F)F)cc1Cl)c1cc(Cl)ccc1O
[11]
  inhibition at 10 µM: 100%
[5]
  IC50: 1.67 µM
[26]
  Activity: 46.53%
[27]
  Activity: 27.03%
[28]
  fold change (FC): 175
[20]
  inhibition at 50 µM: 100%
[10]
  IC50: 0.08 µM
[29]
  Activity: 20%

## O=C(Nc1ccc([N+](=O)[O-])cc1)c1cc(Cl)ccc1O
[2]
  fold change (FC): 137
[3]
  inhibition at 5 µM: > 50%
[4]
  inhibition at 5 µM: > 50%
[6]
  inhibition at 5 µM: > 90%
[20]
  inhibition at 50 µM: 100%
[7]
  Activity: 0.51%
[9]
  Activity: 15.48%
[10]
  IC50: 0.11 µM

## CC(C)[C@H](NC(=O)c1cc(Cl)ccc1NS(C)(=O)=O)C(=O)Nc1ccc([N+](=O)[O-])cc1Cl
[11]
  inhibition at 10 µM: 99.1%
[1]
  CC50 at 48 h: 174 µM
[5]
  IC50: 1.38 µM
[30]
  inhibition at 10 µM: > 50%
[12]
  Activity: 16.68%
[13]
  Activity: 4.56%
[20]
  inhibition at 50 µM: 99.1%
[31]
  inhibition at 10 µM: > 50%
[14]
  fold change (FC): 1
[8]
  selectivity ratio at 168 h: 256
[10]
  IC50: 0.68 µM

## O=C(Nc1ccc([N+](=O)[O-])cc1Cl)c1cc(Cl)ccc1O [NICLOSAMIDE]
[11]
  inhibition at 10 µM: 100%
[2]
  fold change (FC): 82
[5]
  IC50: 1.22 µM
[20]
  inhibition at 50 µM: 100%
[7]
  Activity: 0.05%
[9]
  Activity: 49.51%
[10]
  IC50: 0.6 µM

## O=C(Nc1cc(F)cc(C(F)(F)F)c1)c1cc(Cl)ccc1O
[11]
  inhibition at 10 µM: 100%
[1]
  CC50 at 48 h: 120 µM
[5]
  IC50: 2.23 µM
[12]
  Activity: 66.96%
[13]
  Activity: 82.41%
[20]
  inhibition at 50 µM: 100%
[14]
  fold change (FC): 989
[8]
  selectivity ratio at 168 h: 667
[10]
  IC50: 0.18 µM
[15]
  inhibition at 10 µM: < 50%
